Columns and labels:
[1] = system: Staphylococcus aureus; experiment: Antimicrobial activity against methicillin resistant Staphylococcus aureus COL assessed as bacterial killing by time kill study; format: functional, organism-based
[2] = system: Staphylococcus aureus; experiment: Antimicrobial activity against methicillin resistant Staphylococcus aureus Newman assessed as bacterial killing by time kill study; format: functional, organism-based
[3] = system: Staphylococcus aureus; experiment: Antimicrobial activity against methicillin resistant Staphylococcus aureus isolate A20780 I isolated from persistent bacterial infection patient assessed as bacterial killing by time kill study; format: functional, organism-based
[4] = system: Staphylococcus aureus; experiment: Antimicrobial activity against methicillin resistant Staphylococcus aureus COL assessed as bacterial killing at 64 times MIC after 24 hrs by time kill study relative to baseline; format: functional
Outline: (§1)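 Time-kill in Ca/Mg-supplemented BHI. A 0.5 McFarland saline suspension was diluted to about 10^7 CFU/ml with vancomycin in 10-ml cultures, shaken at 35°C. Counts at 0, 1, 2, 4, 6 and 24 h by spiral plating on BHI agar, incubated 24 h at 35°C (48 h for Ia48 and III33). Drug-free growth controls were run. Value is the 24-h log10 CFU/ml change from baseline; runs were duplicate to quadruplicate.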

[5] = system: Staphylococcus aureus; experiment: Antimicrobial activity against methicillin resistant Staphylococcus aureus Newman assessed as bacterial killing at 64 times MIC after 24 hrs by time kill study relative to baseline; format: functional; outline: as §1
[6] = system: Staphylococcus aureus; experiment: Antimicrobial activity against methicillin resistant Staphylococcus aureus isolate A20780 I isolated from persistent bacterial infection patient assessed as bacterial killing at 64 times MIC after 24 hrs by time kill study; format: functional; outline: as §1
[7] = system: Staphylococcus aureus; experiment: Antimicrobial activity against methicillin resistant Staphylococcus aureus isolate A20780 II with hemin auxotrophism and expressing small-colony-variant phenotype isolated from persistent bacterial infection patient assessed as bacterial killing at 64 times MIC after 24 hrs by time kill study; format: functional; outline: as §1
[8] = system: Staphylococcus aureus; experiment: Antimicrobial activity against methicillin resistant Staphylococcus aureus Ia48 containing hemB mutation (hemB::ermB) expressing small-colony-variant phenotype assessed as bacterial killing at 64 times MIC after 24 hrs by time kill study; format: functional; outline: as §1
[9] = system: Staphylococcus aureus; experiment: Antimicrobial activity against methicillin resistant Staphylococcus aureus III33 containing hemB mutation (hemB::ermB) expressing small-colony-variant phenotype assessed as bacterial killing at 64 times MIC after 24 hrs by time kill study; format: functional; outline: as §1

## CN[C@H](CC(C)C)C(=O)N[C@H]1C(=O)N[C@@H](CC(N)=O)C(=O)N[C@H]2C(=O)N[C@H]3C(=O)N[C@H](C(=O)N[C@H](C(=O)O)c4cc(O)cc(O)c4-c4cc3ccc4O)[C@H](O)c3ccc(c(Cl)c3)Oc3cc2cc(c3O[C@@H]2O[C@H](CO)[C@@H](O)[C@H](O)[C@H]2O[C@H]2C[C@](C)(N)[C@H](O)[C@H](C)O2)Oc2ccc(cc2Cl)[C@H]1O [VANCOMYCIN]
[1]
  Activity: Dose-dependent effect
[2]
  Activity: Dose-dependent effect
[3]
  Activity: Dose-dependent effect
[4]
  log10CFU/ml: 3.99
[5]
  log10CFU/ml: 4.81
[6]
  log10CFU/ml: 2.39
[7]
  log10CFU/ml: 1.78
[8]
  log10CFU/ml: 1.4
[9]
  log10CFU/ml: 1.88

— ChEMBL document CHEMBL1255317, “Attenuated vancomycin bactericidal activity against Staphylococcus aureus hemB mutants expressing the small-colony-variant phenotype” (2008)
